Rows were chosen to be rich in hits. Some 1.3% of all compounds tested hit in one or more screens of this group.
CASP6 VEID inh – inhibitors of human caspase-6 | purified caspase-6, Z-VEID-R110 cleavage fluorescence | inhibition, % at 12.5 µM | hit rate 0.53% among 350,000 | AID 686996;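 active means mean inhibition across replicates at least about 35%, with every replicate also reaching that limit, limit read from the data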;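 further: 0% = median of neutral control wells and 100% = no fluorescence left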
Target sequence (P55212 24-179 limits assumed): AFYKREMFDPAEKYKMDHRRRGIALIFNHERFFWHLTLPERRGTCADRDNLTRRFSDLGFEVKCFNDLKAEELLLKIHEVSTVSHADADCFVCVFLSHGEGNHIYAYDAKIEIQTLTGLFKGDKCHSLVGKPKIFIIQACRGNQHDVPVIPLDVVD
Target sequence (P55212 194-293 limits assumed): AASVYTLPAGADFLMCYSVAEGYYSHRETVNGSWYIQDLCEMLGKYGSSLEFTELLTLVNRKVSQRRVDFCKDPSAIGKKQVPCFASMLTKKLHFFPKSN
RAD52 inh – inhibitors of human RAD52 DNA annealing. P43351. inhibition, % at 18.7 µM. hit rate 0.46% among 360,000. recombinant RAD52 DNA annealing, FRET fluorescence;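 active means every replicate showing at least 50% inhibition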
S100A4 inh HTS – inhibitors of human S100A4 binding to myosin IIA peptide; P26447; S100A4/TAMRA-MyoIIA peptide fluorescence polarization; inhibition, % at 10.7 µM; hit rate 0.14% among 360,000;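 active means mean inhibition of at least 70% across replicates, with every replicate also reaching that level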
Target sequence (P26447 whole entry, looked up): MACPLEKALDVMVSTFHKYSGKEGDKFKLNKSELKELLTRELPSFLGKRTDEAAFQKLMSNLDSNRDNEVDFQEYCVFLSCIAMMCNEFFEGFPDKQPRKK
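assay system = human S100A4 monomer with TAMRA-labelled myosin IIA peptide | also added = labelled myosin peptide probe, 5 nM | incubation = 5 min between mix addition and reading | control set = DMSO and TFP controls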
Xi reactivation – X-chromosome reactivation activator | hit rate 0.055% among 360,000 | AID 743238 | activation, % at 7.58 µM | XiGFP mouse fibroblasts, % GFP-positive cells imaging, 3 d; cells co-treated with 5-aza-dC sensitizer; scaled so ellipticine positive control = 100%;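 active means mean normalized replicate activation at least 10% and every replicate at or above 10%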;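 further: 0% = median of on-plate neutral control wells and 100% = ellipticine 6 µM median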
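Assay system: SV40-immortalized XiGFP fibroblast cells, line 68-5-11; buffer or medium: DMEM plus 5-aza-dC sensitizer; compound: one concentration, pinned; timing: compounds 3 days, fix/stain 15 min at room temperature; benchmarks: positive control ellipticine, 6 µM final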
AF4-AF9 inh – MLL-AF4/AF9 protein interaction inhibition. P42568. AlphaScreen, biotin-AF4 peptide binding to FLAG-AF9. inhibition, % at 10 µM. hit rate 0.47% among 350,000. AID 651704;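 active means every replicate reaching a set inhibition limit, whatever the replicate mean, cut at about 25% in these data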;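 further: 0% = plate neutral control median and 100% = total signal loss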
RAD54 branch – inhibitors of human RAD54 branch migration; Q92698; RAD54 Holliday junction branch migration, FAM/BHQ fluorescence; inhibition, % at 10.4 µM; hit rate 0.14% among 360,000;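 active means mean normalized replicate activity at least 40 and at least half of replicates scoring 40 or more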;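 further: 0% = median of neutral control wells and 100% = median of positive control wells; inhibitors cause a drop in the FAM fluorescence signal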
Numbers without * were called inactive; i = inactive; ? = inconclusive; nt = no result shown.

SMILES	CASP6 VEID inh	RAD52 inh	S100A4 inh HTS	Xi reactivation	AF4-AF9 inh	RAD54 branch
CCOC(=O)N1CCC(NC2CCCCCCC2)CC1	nt	nt	nt	nt	nt	-2
C[C@@H]1CN([C@H](C)CO)C(=O)c2cccc(NC(=O)c3ccc(-c4nccs4)cc3)c2O[C@@H]1CN(C)Cc1ccc(Cl)c(Cl)c1	5	4	1	-1	3	-2
Cc1cccc(S(=O)(=O)N2CC[C@@H]3[C@H](CO)Nc4ccc(C#Cc5ccc(F)cc5)cc4[C@@H]32)c1	1	-45	97*	0	-6	1
CC1=C/C(=C(/c2cc(C)c(O)c(Br)c2)c2ccccc2S(=O)(=O)O)C=C(Br)C1=O	14	-41	-19	0	47*	-3
Cc1cc(C(=O)NCC(c2ccco2)N(C)C)ccc1[N+](=O)[O-] (stereo not given)	-3	-15	-6	nt	46*	13
COCC(=O)Nc1ccc2c(c1)C(=O)N(C)[C@H]1CC[C@H](CC(=O)Nc3ccc(F)cc3)O[C@@H]1CO2	3	3	8	0	-4	-5
COc1ccc(C(CCNCc2ccc(N(C)C)cc2)c2ccccc2)cc1 (stereo not given)	2	-32	-8	0	50*	4
COc1ccc(-c2cc(-c3ccco3)[nH]c(=O)c2C#N)cc1OC	38*	-163	-5	0	3	-33
COc1cccc(CN(C)C(=O)c2ccc(OCC(=O)Nc3cccc(C(F)(F)F)c3)c(OC)c2)c1	-4	9	-8	0	0	7
COc1ccc(C(=O)OCC(=O)c2ccc[nH]2)c(OC)c1	43*	-15	-2	0	-3	7
c1ccc(CCNc2ccc3ncc(-c4cccc5ccccc45)n3n2)nc1	57*	-4	-2	0	9	0
COc1ccc(S(=O)(=O)N(C)C[C@@H]2Oc3ccc(N(C)C)cc3CC(=O)N([C@@H](C)CO)C[C@H]2C)cc1	2	-1	-19	0	6	5
Cc1ccn2c(=S)[nH]nc2c1	37*	-40	-6	0	-2	7
C[C@@H]1CN([C@H](C)CO)C(=O)c2cc(NC(=O)c3ccncc3)ccc2O[C@@H](C)CCCCO[C@@H]1CN(C)Cc1ccc(C(=O)O)cc1	1	100*	3	0	-4	-3
O=C(Nc1ccccc1F)N[C@@H]1CC[C@H](CCNC(=O)C2CCCCC2)O[C@H]1CO	-1	7	90*	0	-1	-6
CO[C@H]1CN(C)C(=O)c2cc(NC(C)=O)ccc2OC[C@H](C)N(C(=O)Cc2ccccn2)C[C@@H]1C	-1	-12	-3	0	?	0
CC(C)CNC(=O)C1(C)CCCCCN1C(=O)c1cccnc1 (stereo not given)	56*	4	-1	0	2	0
CCC(=O)OCCNc1cc(Sc2nc3ccccc3[nH]2)c2nonc2c1[N+](=O)[O-]	nt	nt	nt	16*	nt	nt
COc1ccc2c3c(n(C)c2c1)[C@H](CO)N(C(=O)CN(C)C)CC31CCN(Cc2nccs2)CC1	-19	16	4	0	1	nt
Cc1ccc(-n2nc(C)c3c(C)c(CCC(=O)Nc4ccc(CN5CCCC5)cc4)c(C)nc32)cc1	-6	-12	-5	0	27*	nt
Clc1cccc(CN2CCC3CC2c2cc(N4CCCCC4)ccc23)c1 (stereo not given)	-1	-31	12	0	26*	1
COC(=O)CC1C(=O)NCCN1C(=O)CSc1nnnn1-c1ccc(Cl)cc1 (stereo not given)	50*	-12	0	0	1	nt
Cc1noc(C)c1S(=O)(=O)Nc1ccc2c(c1)C(=O)N([C@H](C)CO)C[C@H](C)[C@@H](CN(C)S(=O)(=O)c1ccc(F)cc1)OCCCC[C@H](C)O2	5	82*	-8	0	0	-7
CCC(=O)Nc1ccc2c(c1)C(=O)N(C)C[C@H](OC)[C@H](C)CN(CC1CCOCC1)[C@@H](C)CO2	nt	nt	nt	0	nt	7
C[C@@H]1CN([C@H](C)CO)C(=O)c2cc(C3=CCCC3)cnc2O[C@@H]1CN(C)C(=O)Nc1ccccc1	3	20	0	-1	-1	-3
SMILES	CASP6 VEID inh	RAD52 inh	S100A4 inh HTS	Xi reactivation	AF4-AF9 inh	RAD54 branch
C[C@@H]1CN([C@@H](C)CO)C(=O)c2cccc(NC(=O)Nc3ccc4c(c3)OCO4)c2O[C@H]1CN(C)CC1CCCCC1	-2	14	-13	0	7	-3
O=C(Nc1c(-c2ccc3c(c2)OCO3)[nH][nH]c1=O)c1ccccc1	45*	-4	1	0	-3	-3
COc1ccc2c3c(n(C)c2c1)[C@@H](CO)N(CC1CC1)CC31CCN(C(=O)CN(C)C)CC1	-45	73*	22	0	22	nt
CC(C)NC(=O)Nc1cccc2c1O[C@H](CN(C)C(=O)NC(C)C)[C@@H](C)CN(C)C2=O	nt	nt	nt	0	nt	nt
CC(=O)Nc1cccc2c1O[C@H](CN(C)S(C)(=O)=O)[C@@H](C)CN(C)C2=O	nt	nt	nt	0	nt	nt
CN1C(=O)c2cc(NC(=O)c3ccccc3Cl)ccc2OC[C@@H]2O[C@H](CC(=O)NCC(F)(F)F)CC[C@@H]21	-1	16	-2	0	-10	-11
O=C(C[C@H]1CC[C@H](NC(=O)Nc2ccc3c(c2)OCO3)[C@@H](CO)O1)NCc1ccccc1	-1	-9	-41	0	-3	-2
COc1cccc(C(NC(=O)C2CCN(CCCOc3ccccc3)CC2)c2ccccn2)c1 (stereo not given)	38*	-6	-4	0	3	-7
CNC[C@H]1Oc2c(cccc2N(C)C)C(=O)N(C)C[C@@H]1C	nt	nt	nt	0	nt	nt
CNC[C@@H]1Oc2ccc(NC(=O)CCCN(C)C)cc2C(=O)N([C@H](C)CO)C[C@H]1C	-47	-17	14	-1	0	-20
C[C@@H]1CCCCO[C@@H](CN(C)C(=O)Nc2ccc(F)cc2)[C@@H](C)CN([C@@H](C)CO)C(=O)c2cc(NC(=O)NC3CCCCC3)ccc2O1	nt	nt	nt	-1	nt	nt
CN1C(=O)CCS(=O)(=O)C1c1ccc(Cl)c(Cl)c1 (stereo not given)	57*	-1	0	0	-1	2
O=[N+]([O-])c1ccc(O)c(/C=N/Nc2nc3ccccc3[nH]2)c1	8	-4	-3	0	32*	nt
C[C@@H]1CCCCO[C@@H](CN(C)S(=O)(=O)c2cn(C)cn2)[C@@H](C)CN([C@H](C)CO)C(=O)c2cc(NS(=O)(=O)c3ccc(Cl)cc3)ccc2O1	-2	-20	103*	0	-10	7
CO[C@H]1CC[C@@H]2CCOc3c(C#N)cccc3C(=O)N(C)[C@H](C)C(=O)N(C)C[C@H]1O2	-2	13	-5	0	-14	4
C=CCN(CC=C)Cc1cc(=O)n2c(-c3ccccc3)csc2n1	3	-36	-2	0	49*	-4
Cn1c(-c2ccccc2)cnc1NCc1ccccc1	-2	-27	-6	0	8	9
COc1ccccc1-c1ccc(C2[C@@H]3CN(S(=O)(=O)c4ccc(C)cc4)C[C@H]2N3)cc1 (stereo not given in full)	nt	nt	nt	0	nt	nt
CC(C)(C)c1ccc(C(=O)Nn2c(CCC(=O)O)ccc2-c2cccs2)cc1	39*	-26	0	nt	8	0

From PubChem BioAssay
